DENV2 CPE rescue – inhibitors of DENV2 cytopathic effect, primary screen, cell-based, plate reader, single concentration; DENV2-infected cells, cytopathic effect rescue; CPE inhibition, % at 9.99 µM; actives 1.7% (n = 350,000); in the data active means CPE inhibition above about 20%, passing the limit was not always enough; inconclusive means no clear call, values can overlap the other calls; tested in BHK-21 cells;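 further: 0% = median of neutral control wells and 100% = median of positive control wells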
E-sel inducer – E-selectin induction in HUVECs, primary screen, imaging, HUVEC, immunofluorescence imaging, single point; activation, % at 7.58 µM; P16581; AID 686992, 2013; actives 0.37% (n = 260,000); normalized: neutral wells 0, TNF-alpha wells 100;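 active means mean E-selectin-positive cell signal at least 10% of the positive control, reached in at least 60% of replicates, without over 20% cell loss; inconclusive means no rule given, readout overlaps actives, possibly toxicity-flagged; inactive means the rest, including those meeting only one limit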
Target sequence (P16581 whole entry, looked up): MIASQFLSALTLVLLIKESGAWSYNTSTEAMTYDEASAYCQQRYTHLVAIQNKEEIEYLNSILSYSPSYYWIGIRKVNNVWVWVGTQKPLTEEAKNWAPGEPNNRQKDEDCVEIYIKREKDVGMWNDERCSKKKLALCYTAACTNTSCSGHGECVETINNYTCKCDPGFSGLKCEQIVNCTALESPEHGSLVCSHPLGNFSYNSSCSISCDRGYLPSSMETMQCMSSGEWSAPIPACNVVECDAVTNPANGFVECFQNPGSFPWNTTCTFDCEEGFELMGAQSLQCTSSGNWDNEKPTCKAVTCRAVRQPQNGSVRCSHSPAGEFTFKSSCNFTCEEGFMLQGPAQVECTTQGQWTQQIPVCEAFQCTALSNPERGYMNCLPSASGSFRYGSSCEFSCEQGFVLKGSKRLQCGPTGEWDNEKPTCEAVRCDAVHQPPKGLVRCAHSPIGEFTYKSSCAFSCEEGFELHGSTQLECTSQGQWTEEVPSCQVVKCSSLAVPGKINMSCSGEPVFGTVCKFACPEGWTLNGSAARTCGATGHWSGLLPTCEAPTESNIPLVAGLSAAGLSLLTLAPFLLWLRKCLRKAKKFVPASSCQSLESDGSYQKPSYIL
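Test system – human umbilical vein endothelial cells (HUVEC), E-selectin induction · Input – 3,000 HUVEC seeded per well · Buffer or medium – EGM-2, gelatin · Compound dosing – single-point compound dose · Detection – immunofluorescence imaging · Measure – percent E-selectin-positive cells · Controls – TNF-alpha high, DMSO low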
FGF22 binding – binders of human FGF22 protein, primary screen, FGF22 synaptogenesis inhibitor project, biophysical, thermal shift, single point | recombinant FGF22 thermal shift, SYPRO orange fluorescence; percent of sucrose octasulfate shift, DMSO zero | activity (Tm shift, normalised), % at 9.99 µM | actives 1.5% (n = 340,000) | AID 651658, 2012;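 active means mean Tm shift, scaled 0 neutral to 100 positive control, at about 1.3% or above, every replicate too, limit read from the data; inconclusive means no clear call, values can overlap the other calls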
CFTR F508del cor – F508del CFTR correction, initial screen, CFBE line, single point. activity (quench increase), % at 7.58 µM. CFBE cells, YFP halide quenching; stimulated with forskolin plus potentiator P3; % fluorescence drop versus neutral controls. actives 0.36% (n = 350,000);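 active means mean added fluorescence quench of at least 8% versus neutral control, with both replicates also reaching 8%; inconclusive means only one of the mean or replicate conditions met; inactive means mean below 8% and not both replicates reaching 8%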;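 further: cells transiently co-express mutant CFTR-F508del with the halide-sensitive YFP; corrector assay measuring rescue of mutant channel to the surface after 24 h compound exposure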
ERAP1 inh – human ERAP1 aminopeptidase inhibitors, primary screen, biochemical, single point, plate reader; actives 0.15% (n = 340,000); recombinant ERAP1, Leu-AMC fluorescence, 60 min; Endoplasmic reticulum aminopeptidase 1 (Homo sapiens), Q9NZ08; inhibition, % at 10.7 µM; AID 652197, 2013;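 active means mean replicate inhibition of at least 30%, or all replicates individually reaching that 30% level; inactive means mean below 30% and not every replicate reaching it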;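 further: 0% = neutral control wells and 100% = L-leucinethiol positive control wells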
* = called active by the depositor. Compounds with a hit are over-represented: about 3.7% of the library has one in this group of screens.

What do the screens show for `O=C1NC(=O)C2(COC(c3cccc([N+](=O)[O-])c3)OC2)S1` (stereo unspecified)?
DENV2 CPE rescue: 0; E-sel inducer: 533*; FGF22 binding: 0; CFTR F508del cor: 1; ERAP1 inh: 5

How did COC(=O)CC1C(=O)NCCN1C(=S)Nc1ccccc1Cl (stereo unspecified) do in these assays?
DENV2 CPE rescue: 13; E-sel inducer: 0; FGF22 binding: 0; CFTR F508del cor: -3; ERAP1 inh: -3

How did C[C@H](NC(=O)C[C@H]1CC[C@H](NC(=O)C2CCOCC2)[C@H](CO)O1)c1ccccc1 do in these assays?
DENV2 CPE rescue: 11; E-sel inducer: 0; FGF22 binding: 0; CFTR F508del cor: 2; ERAP1 inh: 2

What do the screens show for `CCCC#Cc1cnc2c(c1)C(=O)N([C@H](C)CO)C[C@@H](C)[C@@H](CN(C)C(=O)NC1CCCC1)O2`?
DENV2 CPE rescue: 45*; E-sel inducer: 1; FGF22 binding: 0; ERAP1 inh: 0

How did C[C@H](CO)N1C[C@H](C)[C@@H](CN(C)Cc2ccc3c(c2)OCO3)Oc2ccc(NC(=O)CCC(F)(F)F)cc2CC1=O do in these assays?
DENV2 CPE rescue: -8; E-sel inducer: -4; CFTR F508del cor: 5; ERAP1 inh: 5

How did Cc1ccc(S(=O)(=O)Oc2ccccc2)cc1 do in these assays?
DENV2 CPE rescue: 1; E-sel inducer: -3; FGF22 binding: 0; CFTR F508del cor: 0; ERAP1 inh: -6

What do the screens show for `CC(=O)Nc1ccc(-c2ccnc3c2CC(C(=O)Nc2ccccc2)O3)cc1` (stereo unspecified)?
DENV2 CPE rescue: 56*; E-sel inducer: 0; FGF22 binding: 0; CFTR F508del cor: 0; ERAP1 inh: 1

Results for COc1ccc2c3c(n(C)c2c1)[C@H](CO)N(Cc1ccccc1Cl)CC31CCN(C(C)=O)CC1 ?
DENV2 CPE rescue: 3; E-sel inducer: 0; FGF22 binding: 0; CFTR F508del cor: 0; ERAP1 inh: -6

How did Cc1ccc(C)c(S(=O)(=O)N2CCCCC2CCNC(=O)C(=O)NCc2ccccn2)c1 (stereo unspecified) do in these assays?
DENV2 CPE rescue: 3; E-sel inducer: -1; FGF22 binding: 0; CFTR F508del cor: 3; ERAP1 inh: 0

What do the screens show for `CO[C@@H](CN(C)Cc1ccc(-c2ccccn2)cc1)[C@H](C)CN(C(=O)Nc1ccc(F)cc1)[C@H](C)CO`?
DENV2 CPE rescue: -2; E-sel inducer: 0; FGF22 binding: 8.2*; CFTR F508del cor: 0; ERAP1 inh: 0

How did Cc1cc(C)n2cc(CSCC(=O)O)nc2n1 do in these assays?
E-sel inducer: 0

How did CCOC(=O)C1(CCCc2ccccc2)CCN(C(=O)c2cnc(C)cn2)CC1 do in these assays?
DENV2 CPE rescue: -6; FGF22 binding: 44*; CFTR F508del cor: -2; ERAP1 inh: -5

How did CO[C@@H]1CN(C)C(=O)c2cc(NC(=O)Nc3ccccc3Cl)ccc2OC[C@@H](C)N(C)C[C@H]1C do in these assays?
DENV2 CPE rescue: 15; E-sel inducer: 7; FGF22 binding: 0; CFTR F508del cor: 0; ERAP1 inh: -2

Results for N#C[C@@H]1[C@H](c2ccccc2-c2ccc(F)cc2)[C@H](CO)N1C(=O)NC1CCCC1 ?
DENV2 CPE rescue: -6; E-sel inducer: 0; CFTR F508del cor: -1; ERAP1 inh: 2

How did O=C(Cc1cccnc1)N1CC2(C1)[C@H](c1ccccc1)[C@@H](CO)N2C(=O)C1CCOCC1 do in these assays?
DENV2 CPE rescue: -13; E-sel inducer: 0; FGF22 binding: 0; CFTR F508del cor: -2

Results for CCc1ccccc1NC(=O)CCS(=O)(=O)c1ccc(OC)cc1 ?
DENV2 CPE rescue: -8; E-sel inducer: 0; FGF22 binding: 0; CFTR F508del cor: -2; ERAP1 inh: -2

What do the screens show for `COc1ccc(C2C(CC(=O)O)=C(Nc3ccccc3)C(=O)N2c2ccccc2)cc1` (stereo unspecified)?
DENV2 CPE rescue: 16; FGF22 binding: 1; CFTR F508del cor: 2; ERAP1 inh: 0

What do the screens show for `CCNC(=O)C[C@H]1CC[C@@H]2[C@H](COC[C@H](O)CN2Cc2ccc(Cl)c(Cl)c2)O1`?
DENV2 CPE rescue: 82*; E-sel inducer: 0; FGF22 binding: 0; CFTR F508del cor: 2; ERAP1 inh: 0

What do the screens show for `O=S(=O)(NCCC1=CCCCC1)c1ccc(Br)cc1`?
DENV2 CPE rescue: 119*; E-sel inducer: 0; FGF22 binding: 0; CFTR F508del cor: -3; ERAP1 inh: 0

How did CCNC(=O)C[C@H]1CC[C@@H]2[C@H](COC[C@@H](O)CN2Cc2ccc(Cl)c(Cl)c2)O1 do in these assays?
DENV2 CPE rescue: -4; E-sel inducer: 0; FGF22 binding: 0; CFTR F508del cor: 0; ERAP1 inh: -2

What do the screens show for `CO[C@H]1CN(C)C(=O)c2ccc(NC(=O)NC(C)C)cc2OC[C@H](C)N(Cc2ccc(-c3ccccn3)cc2)C[C@H]1C`?
DENV2 CPE rescue: 68*; E-sel inducer: 0; FGF22 binding: 0; CFTR F508del cor: 3; ERAP1 inh: 1

What do the screens show for `CCOC(=O)N1CCN(C(=O)CSc2nnc(Cc3ccccc3)o2)CC1`?
DENV2 CPE rescue: inconclusive; E-sel inducer: 0; FGF22 binding: 43*; CFTR F508del cor: 1; ERAP1 inh: 0

What do the screens show for `CCCC(=O)Nc1ccc2c(c1)C(=O)N(C)C[C@@H](OC)[C@H](C)CN(C(=O)c1cnccn1)[C@H](C)CO2`?
DENV2 CPE rescue: -1; E-sel inducer: 1; FGF22 binding: 0; CFTR F508del cor: 1; ERAP1 inh: -1

Results for O=C(COC(=O)c1nc(Cl)ccc1Cl)c1ccc(Cl)s1 ?
DENV2 CPE rescue: 5; FGF22 binding: 44*; CFTR F508del cor: 1; ERAP1 inh: 2

Results for CCCNC(=O)N1CC2(C1)[C@@H](c1ccccc1)[C@@H](CO)N2Cc1ccccn1 ?
DENV2 CPE rescue: 2; E-sel inducer: 0; FGF22 binding: 0; CFTR F508del cor: -1; ERAP1 inh: -3

Results for COc1ccc(S(=O)(=O)N2CCCCCC2)cc1NC(=O)Cc1cccc(C(F)(F)F)c1 ?
DENV2 CPE rescue: 111*; FGF22 binding: 0; ERAP1 inh: -10

How did C/C=C/c1ccc([C@H]2[C@H](CO)N(C(=O)c3cnccn3)C23CN(C(=O)CC)C3)cc1 do in these assays?
DENV2 CPE rescue: 15; E-sel inducer: 0; FGF22 binding: 0; CFTR F508del cor: 0; ERAP1 inh: -2

Screens: PubChem BioAssay, Broad Institute
